According to ChEMBL document CHEMBL3739331, “Synthesis and Bioactivities of Kanamycin B-Derived Cationic Amphiphiles” (J Med Chem, 2015):
Values after ≈ are worked out from the molar mass of the structure shown. Active and inactive are the calls of the source. No cut-off for these calls is given here.

Key:
Listeria monocytogenes [1] = assay: Resistance index, ratio of MIC for Listeria monocytogenes ATCC 19115 after 6-passage to MIC for Listeria monocytogenes ATCC 19115 by microdilution method; format: functional
In short: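 Cells grown at subinhibitory concentration (1/2 MIC) seed each next round. The index compares the MIC at a later passage with the starting MIC.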

Candida albicans [2] = assay: Antifungal activity against azole-resistant Candida albicans ATCC 64124 assessed as cell membrane permeabilization at 62.5 ug/ml after 1 hr by propidium iodide-staining based fluorescence microscopic analysis (reference value: <2%); format: functional
[3] = Hemolytic activity against mouse RBC at 100 to 500 ug/ml after 60 mins; format: ADME, cell-based; conditions: erythrocyte, 1 h
A549 = assay: Cytotoxicity against human A549 cells after 24 hrs by resazurin assay; format: cell-based; conditions: human, a549, 24 h
[4] = Cytotoxicity against human BEAS2B cells after 24 hrs by resazurin assay; format: cell-based, BEAS-2B; conditions: human, beas-2b
Klebsiella pneumoniae = assay: Antibacterial activity against Klebsiella pneumoniae ATCC 27736 by microdilution method; format: functional
In short: (§1)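 Broth microdilution MIC against the named bacterial strain, reported in μg/mL; each determination run at least in duplicate.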

Bacillus subtilis = assay: Antibacterial activity against Bacillus subtilis 168 by microdilution method; format: functional; conditions: subsp. subtilis str. 168; in short: as §1
Listeria monocytogenes [5] = assay: Antibacterial activity against Listeria monocytogenes ATCC 19115 by microdilution method; format: functional; in short: as §1
Staphylococcus aureus [6] = assay: Antibacterial activity against methicillin-resistant Staphylococcus aureus by microdilution method; format: functional
In short: (§2)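 Broth microdilution MIC, in μg/mL, against a panel of Gram-positive and Gram-negative strains. Run at least in duplicate.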

[7] = test system: Mycolicibacterium smegmatis; assay: Antibacterial activity against Mycobacterium smegmatis MC2 155 by microdilution method; format: functional; conditions: str. MC2 155; in short: as §2
Staphylococcus aureus [8] = assay: Antibacterial activity against Staphylococcus aureus ATCC 29213 by microdilution method; format: functional; in short: as §1
Staphylococcus aureus [9] = assay: Antibacterial activity against Staphylococcus aureus NRS382 (USA 100) by microdilution method; format: functional; in short: as §1
Staphylococcus aureus [10] = assay: Antibacterial activity against Staphylococcus aureus NRS383 (USA 200) by microdilution method; format: functional; in short: as §1
Staphylococcus aureus [11] = assay: Antibacterial activity against Staphylococcus aureus NRS385 (USA 300) by microdilution method; format: functional; in short: as §2
Staphylococcus aureus [12] = assay: Antibacterial activity against Staphylococcus aureus NRS22 (USA 600) by microdilution method; format: functional; in short: as §1
[13] = test system: Staphylococcus epidermidis; assay: Antibacterial activity against Staphylococcus epidermidis ATCC 12228 by microdilution method; format: functional; in short: as §1
Enterococcus = assay: Antibacterial activity against vancomycin-resistant Enterococcus by microdilution method; format: functional; in short: as §2
Acinetobacter baumannii = assay: Antibacterial activity against Acinetobacter baumannii ATCC 19606 by microdilution method; format: functional; in short: as §1
Enterobacter cloacae = assay: Antibacterial activity against Enterobacter cloacae ATCC 13047 by microdilution method; format: functional; in short: as §1
Escherichia coli = assay: Antibacterial activity against Escherichia coli MC1061 by microdilution method; format: functional; in short: as §2
Pseudomonas aeruginosa = assay: Antibacterial activity against Pseudomonas aeruginosa ATCC 27853 by microdilution method; format: functional; in short: as §1
Salmonella enterica = assay: Antibacterial activity against Salmonella enterica ATCC 14028 by microdilution method; format: functional; in short: as §1
[14] = Activity of AAC(3)-4 (unknown origin) assessed as compound conversion to monoacetylated product incubated for 20 hrs by TLC analysis
[15] = test system: Mycobacterium tuberculosis; assay: Activity of Mycobacterium tuberculosis AAC(2')-1c assessed as compound conversion to monoacetylated product incubated for 20 hrs by TLC analysis
Serratia marcescens = assay: Activity of Serratia marcescens AAC(6')-2d assessed as compound conversion to monoacetylated product incubated for 20 hrs by TLC analysis
[16] = Activity of Mycobacterium tuberculosis AAC(2')-1c/AAC(3)-4 (unknown origin) assessed as compound conversion to 3'-acetylated product incubated for 20 hrs by TLC analysis
[17] = Activity of Mycobacterium tuberculosis AAC(2')-1c/Serratia marcescens AAC(6')-2d assessed as compound conversion to 6'-monoacetylated product incubated for 20 hrs by TLC analysis
[18] = Activity of AAC(3)-4 (unknown origin)/Serratia marcescens AAC(6')-2d assessed as compound conversion to 3'-acetylated product incubated for 20 hrs by TLC analysis
[19] = Activity of Mycobacterium tuberculosis […]/AAC(3)-4 (unknown origin)/Serratia marcescens AAC(6')-2d (unknown origin) assessed as compound conversion to diacetylated adduct incubated for 20 hrs by TLC analysis
Candida albicans [20] = assay: Antifungal activity against azole-resistant Candida albicans ATCC 10231 after 48 hrs by microbroth dilution method; format: functional; conditions: ATCC 10231, 48 h
In short: (§3)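 Yeast MIC by broth microdilution, run in duplicate. The aminoglycoside compounds are read as MIC-0 (complete inhibition). Azoles are read as MIC-2 (50% inhibition).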

Candida albicans [21] = assay: Antifungal activity against azole-resistant Candida albicans ATCC 64124 after 48 hrs by microbroth dilution method; format: functional; conditions: ATCC 64124, 48 h; in short: as §3
Candida albicans [22] = assay: Antifungal activity against azole-susceptible Candida albicans ATCC MYA-2876 after 48 hrs by microbroth dilution method; format: functional; conditions: ATCC MYA-2876, 48 h; in short: as §3
Candida albicans [23] = assay: Antifungal activity against azole-resistant Candida albicans ATCC 90819 after 48 hrs by microbroth dilution method; format: functional; conditions: ATCC 90819, 48 h; in short: as §3
Candida albicans [24] = assay: Antifungal activity against azole-susceptible Candida albicans ATCC MYA-2310 after 48 hrs by microbroth dilution method; format: functional; conditions: ATCC MYA-2310, 48 h; in short: as §3
Candida albicans [25] = assay: Antifungal activity against azole-resistant Candida albicans MYA-1237 after 48 hrs by microbroth dilution method; format: functional; conditions: MYA-1237, 48 h; in short: as §3
Candida albicans [26] = assay: Antifungal activity against azole-resistant Candida albicans MYA-1003 after 48 hrs by microbroth dilution method; format: functional; conditions: MYA-1003, 48 h; in short: as §3
Aspergillus nidulans = assay: Antifungal activity against Aspergillus nidulans ATCC 38163 after 48 hrs by microbroth dilution method; format: functional; conditions: ATCC 38163, 48 h
In short: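 Filamentous fungus MIC by broth microdilution, run in duplicate. All compounds are read as MIC-0 (complete inhibition).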

Candida albicans [27] = assay: (§4) Antifungal activity against azole-resistant Candida albicans ATCC 10231 after 48 hrs in presence of (2R,3S,4R,5R,6R)-5-amino-2-(aminomethyl)-6-((1R,2S,3S,4R,6S)-4,6-diamino-3-((2S,3R,4S,5S,6S)-4-amino-6-(dodecylthiomethyl)-3,5-dihydroxytetrahydro-2H-pyran-2-yloxy)-2-hydroxycyclohexyloxy)tetrahydro-2H-pyran-3,4-diol by checkerboard microdilution assay; format: functional; conditions: ATCC 10231, 48 h
In short: (§5)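 Checkerboard combinations of the aminoglycoside amphiphile with posaconazole against yeast strains, run in duplicate. Each agent's MIC is taken alone and in combination. The fractional inhibitory concentration index (FICI) is calculated to classify the interaction.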

Candida albicans [28] = assay: as §4, with “64124” for “10231”; format: functional; conditions: ATCC 64124, 48 h; in short: as §5
Candida albicans [29] = assay: as §4, with “azole-susceptible” for “azole-resistant”, “MYA-2876” for “10231”; format: functional; conditions: ATCC MYA-2876, 48 h; in short: as §5
Candida albicans [30] = assay: as §4, with “90819” for “10231”; format: functional; conditions: ATCC 90819, 48 h; in short: as §5
Candida albicans [31] = assay: as §4, with “azole-susceptible” for “azole-resistant”, “MYA-2310” for “10231”; format: functional; conditions: ATCC MYA-2310, 48 h; in short: as §5
Candida albicans [32] = assay: as §4, with “MYA-1237” for “ATCC 10231”; format: functional; conditions: MYA-1237, 48 h; in short: as §5
Candida albicans [33] = assay: as §4, with “MYA-1003” for “ATCC 10231”; format: functional; conditions: MYA-1003, 48 h; in short: as §5
Candida albicans [34] = assay: as §4, with “10231 assessed as fractional inhibition” for “10231”; format: functional; conditions: ATCC 10231, 48 h; in short: as §5
Candida albicans [35] = assay: as §4, with “64124 assessed as fractional inhibition” for “10231”; format: functional; conditions: ATCC 64124, 48 h; in short: as §5
Candida albicans [36] = assay: as §4, with “azole-susceptible” for “azole-resistant”, “MYA-2876 assessed as fractional inhibition” for “10231”; format: functional; conditions: ATCC MYA-2876, 48 h; in short: as §5
Candida albicans [37] = assay: as §4, with “90819 assessed as fractional inhibition” for “10231”; format: functional; conditions: ATCC 90819, 48 h; in short: as §5
Candida albicans [38] = assay: as §4, with “azole-susceptible” for “azole-resistant”, “MYA-2310 assessed as fractional inhibition” for “10231”; format: functional; conditions: ATCC MYA-2310, 48 h; in short: as §5
Candida albicans [39] = assay: as §4, with “MYA-1237 assessed as fractional inhibition” for “ATCC 10231”; format: functional; conditions: MYA-1237, 48 h; in short: as §5
Candida albicans [40] = assay: as §4, with “MYA-1003 assessed as fractional inhibition” for “ATCC 10231”; format: functional; conditions: MYA-1003, 48 h; in short: as §5

NC[C@H]1O[C@H](O[C@H]2[C@H](O)[C@@H](O[C@H]3O[C@H](CO)[C@@H](O)[C@H](N)[C@H]3O)[C@H](N)C[C@@H]2N)[C@H](N)[C@@H](O)[C@@H]1O [BEKANAMYCIN]
Ratio (Listeria monocytogenes [1]): 4
Activity (Candida albicans [2]): 5%
Activity [3]: Non-toxic
Activity (A549): Non-toxic
Activity [4]: Non-toxic
MIC (Klebsiella pneumoniae): 4 µg/mL (≈ 8.27 µM)
MIC (Bacillus subtilis): 4 µg/mL (≈ 8.27 µM)
MIC (Listeria monocytogenes [5]): ≤ 0.25 µg/mL
MIC (Staphylococcus aureus [6]): > 128 µg/mL
MIC [7]: ≤ 0.25 µg/mL
MIC (Staphylococcus aureus [8]): ≤ 0.25 µg/mL
MIC (Staphylococcus aureus [9]): > 128 µg/mL
MIC (Staphylococcus aureus [10]): 128 µg/mL (≈ 265 µM)
MIC (Staphylococcus aureus [11]): 32 µg/mL (≈ 66.2 µM)
MIC (Staphylococcus aureus [12]): 32 µg/mL (≈ 66.2 µM)
MIC [13]: 0.5 µg/mL (≈ 1.03 µM)
MIC (Enterococcus): > 128 µg/mL
MIC (Acinetobacter baumannii): 4 µg/mL (≈ 8.27 µM)
MIC (Enterobacter cloacae): 0.5 µg/mL (≈ 1.03 µM)
MIC (Escherichia coli): 2 µg/mL (≈ 4.14 µM)
MIC (Pseudomonas aeruginosa): 16 µg/mL (≈ 33.1 µM)
MIC (Salmonella enterica): 2 µg/mL (≈ 4.14 µM)
Activity [14]: Active
Activity [15]: Active
Activity (Serratia marcescens): Active
Activity [16]: inactive
Activity [17]: inactive
Activity [18]: inactive
Activity [19]: Active
MIC (Candida albicans [20]): > 125 µg/mL
MIC (Candida albicans [21]): > 125 µg/mL
MIC (Candida albicans [22]): > 125 µg/mL
MIC (Candida albicans [23]): > 125 µg/mL
MIC (Candida albicans [24]): > 125 µg/mL
MIC (Candida albicans [25]): > 125 µg/mL
MIC (Candida albicans [26]): > 125 µg/mL
MIC (Aspergillus nidulans): > 125 µg/mL

CC[C@@H]([C@H](C)O)n1ncn(-c2ccc(N3CCN(c4ccc(OC[C@@H]5CO[C@@](Cn6cncn6)(c6ccc(F)cc6F)C5)cc4)CC3)cc2)c1=O [POSACONAZOLE]
MIC (Candida albicans [27]): 0.06 µg/mL
MIC (Candida albicans [28]): 0.78 µg/mL
MIC (Candida albicans [29]): 0.78 µg/mL
MIC (Candida albicans [30]): 0.78 µg/mL
MIC (Candida albicans [31]): 0.39 µg/mL
MIC (Candida albicans [32]): 0.78 µg/mL
MIC (Candida albicans [33]): 0.78 µg/mL
MIC (Candida albicans [34]): 0.06 µg/mL
MIC (Candida albicans [35]): 1.56 µg/mL
MIC (Candida albicans [36]): 1.56 µg/mL
MIC (Candida albicans [37]): 0.78 µg/mL
MIC (Candida albicans [38]): 1.56 µg/mL
MIC (Candida albicans [39]): 0.78 µg/mL
MIC (Candida albicans [40]): 1.56 µg/mL
MIC50 (Candida albicans [20]): 0.5 µg/mL (≈ 0.713 µM)
MIC50 (Candida albicans [21]): > 62.5 µg/mL
MIC50 (Candida albicans [22]): 7.8 µg/mL (≈ 11.1 µM)
MIC50 (Candida albicans [23]): 31.2 µg/mL (≈ 44.5 µM)
MIC50 (Candida albicans [25]): 15.6 µg/mL (≈ 22.3 µM)
MIC50 (Candida albicans [26]): 15.6 µg/mL (≈ 22.3 µM)
MIC (Aspergillus nidulans): ≤ 1.95 µg/mL
